From ChEMBL document CHEMBL3774342, “Indole Based Weapons to Fight Antibiotic Resistance: A Structure-Activity Relationship Study” (J Med Chem, 2016)
≈ marks a conversion by molar mass, not a printed value.

Key:
[1] = target: T1, Quinolone resistance protein NorA (Staphylococcus aureus) (UniProt P0A0J7); experiment: Inhibition of NorA efflux pump in Staphylococcus aureus 1199B assessed as reduction in EtBr efflux at 50 uM incubated for 20 mins measured for 5 mins by real-time fluorometric analysis
T1 sequence (whole entry): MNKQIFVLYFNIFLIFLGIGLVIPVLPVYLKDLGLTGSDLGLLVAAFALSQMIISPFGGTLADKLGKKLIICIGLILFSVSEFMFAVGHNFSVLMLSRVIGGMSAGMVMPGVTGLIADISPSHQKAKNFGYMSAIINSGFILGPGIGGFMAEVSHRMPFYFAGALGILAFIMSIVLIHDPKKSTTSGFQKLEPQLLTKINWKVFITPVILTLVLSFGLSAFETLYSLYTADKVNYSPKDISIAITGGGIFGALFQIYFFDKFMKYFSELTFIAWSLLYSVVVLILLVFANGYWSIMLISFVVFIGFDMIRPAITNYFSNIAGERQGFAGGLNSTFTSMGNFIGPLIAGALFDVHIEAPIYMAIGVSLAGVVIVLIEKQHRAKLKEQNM
Procedure, shortened: (§1)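 SA-1199B (norA-overexpressing) grown overnight in cation-supplemented Mueller-Hinton broth, diluted 25-fold and grown at 35 °C to OD600 0.7–0.8. Loaded with EtBr 25 µM plus CCCP 100 µM (final), then resuspended in fresh broth. Fluorescence read at ex 485/em 645 nm for 5 min, ± compound. Efflux inhibition in % relative to untreated cells; screened at 50 µM. IC50 from concentration series; triplicate, two technical replicates each.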

Staphylococcus aureus = experiment: Antimicrobial activity against Staphylococcus aureus 1199B by microdilution method; type: functional
Procedure, shortened: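 MIC by broth microdilution following CLSI guidelines against S. aureus SA-1199B, a strain that overexpresses norA. Run on compounds giving at least 80% EtBr efflux inhibition and on selected weaker ones.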

[2] = target: T2, Quinolone resistance protein NorA (Staphylococcus aureus, UniProt P0A0J7); experiment: Inhibition of NorA efflux pump in Staphylococcus aureus 1199B assessed as reduction in EtBr efflux incubated for 20 mins measured for 5 mins by real-time fluorometric analysis; procedure, shortened: as §1
T2 sequence (P0A0J7 whole entry): T1 sequence (whole entry)

Liver microsome [3] = experiment: Drug level in human liver microsomes treated with Ethyl 1-Benzyl-2-methyl-5-(3-(piperazin1-yl)propoxy)-(1H)-indole-3-carboxylate at 10 uM preincubated for 5 mins followed by NADPH addition measured after 30 mins by HPLC-MS/MS analysis; type: ADME; settings: 0.5 h
Procedure, shortened: (§2)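 Human liver microsomes at 0.5 mg protein/ml in 100 mM potassium phosphate pH 7.4. Substrate at 10 µM final, pre-incubated 5 min at 37 °C with shaking, then started with 1 mM NADPH. Quenched at 0 and 30 min with cold acetonitrile containing labetalol internal standard. Spun 12000 g, 5 min, 4 °C; supernatant analysed by UHPLC C18 HPLC-MS/MS.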

Liver microsome [4] = experiment: Drug level in human liver microsomes treated with Ethyl 1-benzyl-2-methyl-5-(3-(piperidin-1-yl)propoxy)-1H-indole-3-carboxylate at 10 uM preincubated for 5 mins followed by NADPH addition measured after 30 mins by HPLC-MS/MS analysis; type: ADME; settings: 0.5 h; procedure, shortened: as §2
Liver microsome [5] = experiment: Drug level in human liver microsomes treated with Ethyl 1-(2-Methoxybenzyl)-2-methyl-5-(3-(piperidin-1-yl)-propoxy)-1H-indole-3-carboxylate at 10 uM preincubated for 5 mins followed by NADPH addition measured after 30 mins by HPLC-MS/MS analysis; type: ADME; settings: 0.5 h; procedure, shortened: as §2
Liver microsome [6] = experiment: Drug level in human liver microsomes treated with Ethyl 5-(3-Aminopropoxy)-1-benzyl-2-methyl-(1H)-indole-3-carboxylate at 10 uM preincubated for 5 mins followed by NADPH addition measured after 30 mins by HPLC-MS/MS analysis; type: ADME; settings: 0.5 h; procedure, shortened: as §2
Liver microsome [7] = experiment: Drug level in human liver microsomes treated with Ethyl 1-Benzyl-2-methyl-5-(2-(piperazin-1-yl)ethoxy)-1H-indole-3-carboxylate at 10 uM preincubated for 5 mins followed by NADPH addition measured after 30 mins by HPLC-MS/MS analysis; type: ADME; settings: 0.5 h; procedure, shortened: as §2
[8] = target: T1, Quinolone resistance protein NorA (Staphylococcus aureus); experiment: Inhibition of NorA efflux pump in Staphylococcus aureus assessed as potentiation of ciprofloxacin-mediated antibacterial activity at 1.5 ug/ml relative to control
[9] = Metabolic stability in human liver microsomes assessed as compound remaining after at 10 uM preincubated for 5 mins followed by NADPH addition measured after 30 mins by HPLC-MS/MS analysis; type: ADME; settings: read-out: Stability; procedure, shortened: as §2
[10] = Solubility of the compound in D2O solution at 25 degC by 1H NMR analysis; type: physicochemical
Procedure, shortened: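 1H NMR in D2O at 25 °C with TSP internal standard, following a literature procedure.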

SMILES	inhibition [1] [%]	MIC (Staphylococcus aureus) [µg/mL]	IC50 [2] [µM]	other results
CCOC(=O)c1c(C)n(Cc2ccccc2)c2ccc(OC(C)=O)cc12	20.4			
CCOC(=O)c1c(C)n(Cc2ccccc2)c2ccc(OCCN3CCN(C)CC3)cc12	99.7	> 100	10.1	
CCOC(=O)Cc1c(C)n(Cc2ccccc2)c2ccc(OCCCN3CCCCCC3)cc12	98.4	100 (≈ 216 µM)	6.1	
CCOC(=O)c1c(C)[nH]c2ccc(OCCCN3CCNCC3)cc12				Drug metabolism (Liver microsome [3]): metabolite_detected
CCOC(=O)c1c(C)[nH]c2ccc(OCCCN3CCCCC3)cc12	34.2			Drug metabolism (Liver microsome [4]): metabolite_detected; Drug metabolism (Liver microsome [5]): metabolite_detected
CCOC(=O)c1c(C)[nH]c2ccc(OCCCN)cc12				Drug metabolism (Liver microsome [6]): metabolite_detected
CCOC(=O)c1c(C)n(Cc2ccccc2F)c2ccc(OCCCN3CCCCC3)cc12	89	> 100	4.8	
CCOC(=O)c1c(C)n(Cc2ccccc2)c2ccc(OCC(O)CN)cc12 (configuration not stated)	100	> 100	17.1	
CCOC(=O)c1c(C)n(Cc2cccc(OC)c2)c2ccc(OCCCN3CCCCC3)cc12	77.1	> 100	7.3	
CCOC(=O)c1c(C)n(Cc2ccccc2)c2ccc(OCCCN3CCC(F)(F)CC3)cc12	25.9			
CCOC(=O)c1c(C)n(Cc2ccccc2)c2ccc(OCCCCN)cc12	93.7	100 (≈ 263 µM)	6.7	
CCOC(=O)c1c(C)[nH]c2ccc(OCCN3CCNCC3)cc12				Drug metabolism (Liver microsome [7]): metabolite_detected
CCOC(=O)c1c(C)n(Cc2ccccc2)c2ccc(O)cc12	1	> 100		
CCOC(=O)c1c(C)n(CCc2ccccc2)c2ccc(OCCCN3CCCCC3)cc12	99.3	> 100	13.7	
CCOC(=O)c1c(C)n(Cc2cccc([N+](=O)[O-])c2)c2ccc(OCCCN3CCCCC3)cc12	85.1	> 100	4.4	
Cc1c(C(=O)O)c2cc(OCCCN3CCNCC3)ccc2n1Cc1ccccc1				Drug metabolism (Liver microsome [3]): metabolite_detected
CCOC(=O)c1c(C)n(Cc2ccccc2)c2ccc(OCCc3ccccc3)cc12	4.7	> 100		
CCOC(=O)c1c(C)n(Cc2cccc(C(F)(F)F)c2)c2ccc(OCCCN3CCCCC3)cc12	12.9	> 100	14.2	
CCOC(=O)c1c(C)n(Cc2cccc(C)c2)c2ccc(OCCCN3CCCCC3)cc12	70.9	50 (≈ 111 µM)	6.1	
CCOC(=O)c1c(C)n(Cc2ccccc2)c2ccc(OCC(O)CN3CCCCC3)cc12 (configuration not stated)	99.3	> 100	5.8	
CCOC(=O)c1c(C)n(Cc2ccccc2)c2ccc(OCCN)cc12	67.7			
CCOC(=O)c1c(C)n(Cc2ccc(F)cc2)c2ccc(OCCCN3CCCCC3)cc12	91.1	> 100	8.7	
CCOC(=O)c1c(C)n(Cc2ccccc2)c2ccc(OCCCCN3CCNCC3)cc12	71.9	> 100		
CCOC(=O)c1c(C)n(Cc2ccccc2)c2ccc([N+](=O)[O-])cc12	9.1			
Cc1c(C(=O)O)c2cc(OCCN3CCNCC3)ccc2n1Cc1ccccc1				Drug metabolism (Liver microsome [7]): metabolite_detected

SMILES	inhibition [1] [%]	MIC (Staphylococcus aureus) [µg/mL]	IC50 [2] [µM]	other results
CCOC(=O)c1c(C)n(Cc2ccccc2)c2ccc(OCC(O)CN3CCCCCC3)cc12 (configuration not stated)	92.8	100 (≈ 215 µM)	6.8	
CCOC(=O)c1c(C)n(Cc2ccccc2)c2ccc(OCCCN3CCOCC3)cc12	98.6	> 100	10.6	
CCOC(=O)c1c(C)n(Cc2ccc([N+](=O)[O-])cc2)c2ccc(OCCCN3CCCCC3)cc12	89.9	> 100	6.5	
CCOC(=O)c1c(C)n(Cc2ccccc2)c2ccc(OCCN3CCCCC3)cc12	100	> 100	11.6	
CCOC(=O)c1c(C)n(Cc2ccccc2)c2ccc(OCC(O)CN3CCOCC3)cc12 (configuration not stated)	99	> 100	17	
CCOC(=O)c1c(C)n(Cc2ccccc2O)c2ccc(OCCCN3CCCCC3)cc12				Drug metabolism (Liver microsome [5]): metabolite_detected
CCOC(=O)c1c(C)n(Cc2ccccc2)c2ccc(OCCN3CCOCC3)cc12	90.9	> 100	16.8	
CCOC(=O)c1c(C)n(Cc2ccccc2)c2ccc(C(F)(F)F)cc12	36.6			
O=[N+]([O-])c1ccc2[nH]c(-c3ccccc3)cc2c1				fold change (FC) [8]: 4
CCOC(=O)c1c(C)n(Cc2ccc(OC)cc2)c2ccc(OCCCN3CCCCC3)cc12	77.7	> 100	7.1	
CCOC(=O)c1c(C)n(Cc2ccccc2)c2ccc(OCCCNCc3ccccc3)cc12	45.4			
CCOC(=O)c1c(C)n(Cc2cccc(F)c2)c2ccc(OCCCN3CCCCC3)cc12	89.7	> 100	6.1	
CCOC(=O)c1c(C)n(Cc2ccc(C(F)(F)F)cc2)c2ccc(OCCCN3CCCCC3)cc12	77.7	> 100	14.1	
CCOC(=O)c1c(C)n(Cc2ccc(C)cc2)c2ccc(OCCCN3CCCCC3)cc12	58.3	25 (≈ 55.7 µM)	6.7	
CCOC(=O)c1c(C)n(Cc2ccccc2C)c2ccc(OCCCN3CCCCC3)cc12	54	25 (≈ 55.7 µM)	4.8	
Cc1c(C(=O)O)c2cc(OCCCN)ccc2n1Cc1ccccc1				Drug metabolism (Liver microsome [6]): metabolite_detected
CCOC(=O)c1c(C)n(Cc2ccccc2[N+](=O)[O-])c2ccc(OCCCN3CCCCC3)cc12	91.8	> 100	6.3	remaining at 0.5 h, 10 µM [9]: 89%; solubility [10]: 14 µM (≈ 6.71 µg/mL)
CCOC(=O)c1c(C)n(Cc2ccccc2)c2ccc(OCCN(C)C)cc12	98.2	> 100	22.5	
CCOC(=O)c1c(C)n(Cc2ccccc2)c2ccc(OCC(N)CO)cc12 (configuration not stated)	100	> 100	10.4	
Cc1cc2cc(OCCCN3CCCCC3)ccc2n1Cc1ccccc1	95.6	0.63 (≈ 1.74 µM)	6.6	remaining at 0.5 h, 10 µM [9]: 100%; solubility [10]: 70 µM (≈ 25.4 µg/mL)
CCOC(=O)c1c(C)n(Cc2ccccc2)c2ccc(OCCCN3CCCCCC3)cc12	77.4	> 100		
CCOC(=O)c1c(C)n(Cc2ccccc2)c2ccc(OCCCN3CCN(C)CC3)cc12	100	> 100	11.9	
CCOC(=O)c1c(C)n(Cc2ccccc2)c2ccc(OCC(CF)N3CCCCC3)cc12 (configuration not stated)	38.5	> 100		
Cc1c(C(=O)O)c2cc(OCCCN3CCCCC3)ccc2n1Cc1ccccc1	0			Drug metabolism (Liver microsome [4]): metabolite_detected
